# Measurements published in article PMC6136146 (Clinical genitourinary cancer, 2018).
# Entries after “also recorded” stand apart in the source; their conditions may differ. Numbered stars: 1 amine (or outer) side, 2 acyl side, 3 side chain; on linkers, the order of the positions; unused ones are H or OH. Square brackets hold non-standard residues; d marks the D form. Side chains are listed from the residue outwards. Peptide text beside a SMILES is read from it. * marks the point of attachment. Ethylenediamine = C(CN[*:2])N[*:1]; Hyp = O=C(O)[C@@H]1C[C@@H](O)CN1; Phg = N[C@H](C(=O)O)c1ccccc1; CO = O=C([*:1])[*:2]; Bn = c1ccc(C*)cc1
# Legend:
# mCRPC = conditions: no different between the 2 arms; cited from earlier work
# [1] = Pasireotide pharmacokinetics, radioimmunoassay with I-125-pasireotide; type: in vivo, human; conditions: intramuscular every 28 days
# In short: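 Competitive radioimmunoassay on patient samples: samples or standards incubated with I-125-pasireotide tracer and antiserum; immune complexes captured on anti-rabbit-coated magnetic beads, unbound fraction washed away, bound radioactivity read in gamma counter. Dosing: long-acting IM injection every 28 days at 40, 60 or 80 mg, with docetaxel 75 mg/m2 IV every 21 days and prednisone 5 mg orally twice daily.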
# PC3 cells = conditions: cited from earlier work
# DU145 cells = conditions: cited from earlier work
# [2] = tested on: patients with metastatic castrate-resistant prostate cancer (mCRPC); experiment: Phase I dose escalation: dose-limiting toxicity, MTD and toxicities; type: in vivo, human
# sst2 = conditions: extremely high affinity compared to octreotide; cited from earlier work
# sst1 = conditions: extremely high affinity compared to octreotide; cited from earlier work
# sst3 = conditions: extremely high affinity compared to octreotide; cited from earlier work
# sst5 = conditions: extremely high affinity compared to octreotide; cited from earlier work
# [3] = Docetaxel pharmacokinetics; type: in vivo, human; conditions: docetaxel 75 mg/m2 intravenously, coadministration of SOM230; single-agent docetaxel PK not done
# [4] = 60 mg dose level, 12 patients evaluated, number of patients
structure (smiles),measurement,setting,value
C[C@]12CC[C@@H]3c4ccc(OC(=O)N(CCCl)CCCl)cc4CC[C@H]3[C@@H]1CC[C@@H]2O [estramustine],Median OS,mCRPC,18 months
NCCCC[C@@H]1NC(=O)[C@@H](Cc2c[nH]c3ccccc23)NC(=O)[C@H](c2ccccc2)NC(=O)[C@@H]2C[C@@H](OC(=O)NCCN)CN2C(=O)[C@H](Cc2ccccc2)NC(=O)[C@H](Cc2ccc(OCc3ccccc3)cc2)NC1=O [Pasireotide] (cyclo([Hyp]([CO-Ethylenediamine])[Phg][dW]KY(Bn)F)),Steady state established in most patients,[1],≤ 57 days
same,Growth factor secretion in PC3 cells,PC3 cells,reduced secretion of stem cell factor and platelet-derived growth factor
same,Growth factors in DU145 cells,DU145 cells,decreased transforming growth factor-β and basic fibroblast growth factor
same,"Dehydration, Grade 1",[2]; [4],0 n
same,"Dehydration, Grade 2",[2]; [4],0 n
same,"Dehydration, Grade 3",[2]; [4],1 n
same,"Dehydration, Grade 4",[2]; [4],0 n
same,"Diarrhea, Grade 1",[2]; [4],2 n
same,"Diarrhea, Grade 2",[2]; [4],1 n
same,"Diarrhea, Grade 3",[2]; [4],0 n
same,"Diarrhea, Grade 4",[2]; [4],0 n
same,"Dry Mouth, Grade 1",[2]; [4],1 n
same,"Dry Mouth, Grade 2",[2]; [4],0 n
same,"Dry Mouth, Grade 3",[2]; [4],0 n
same,"Dry Mouth, Grade 4",[2]; [4],0 n
same,"Electrocardiogram QT Corrected Interval Prolong, Grade 1",[2]; [4],0 n
same,"Electrocardiogram QT Corrected Interval Prolong, Grade 2",[2]; [4],1 n
same,"Electrocardiogram QT Corrected Interval Prolong, Grade 3",[2]; [4],0 n
same,"Electrocardiogram QT Corrected Interval Prolong, Grade 4",[2]; [4],0 n
same,"Hyperglycemia, Grade 1",[2]; [4],0 n
same,"Hyperglycemia, Grade 2",[2]; [4],0 n
same,"Hyperglycemia, Grade 3",[2]; [4],3 n
same,"Hyperglycemia, Grade 4",[2]; [4],0 n
same,"Hyperkalemia, Grade 1",[2]; [4],0 n
same,"Hyperkalemia, Grade 2",[2]; [4],1 n
same,"Hyperkalemia, Grade 3",[2]; [4],0 n
same,"Hyperkalemia, Grade 4",[2]; [4],0 n
same,"Hypertension, Grade 1",[2]; [4],0 n
same,"Hypertension, Grade 2",[2]; [4],0 n
same,"Hypertension, Grade 3",[2]; [4],2 n
same,"Hypertension, Grade 4",[2]; [4],0 n
same,"Hyponatremia, Grade 1",[2]; [4],0 n
same,"Hyponatremia, Grade 2",[2]; [4],0 n
same,"Hyponatremia, Grade 3",[2]; [4],1 n
same,"Hyponatremia, Grade 4",[2]; [4],0 n
same,"Hypophosphatemia, Grade 1",[2]; [4],0 n
same,"Hypophosphatemia, Grade 2",[2]; [4],0 n
same,"Hypophosphatemia, Grade 3",[2]; [4],3 n
same,"Hypophosphatemia, Grade 4",[2]; [4],0 n
same,"Hypotension, Grade 1",[2]; [4],0 n
same,"Hypotension, Grade 2",[2]; [4],0 n
same,"Hypotension, Grade 3",[2]; [4],1 n
same,"Hypotension, Grade 4",[2]; [4],0 n
same,"Injection Site Reaction, Grade 1",[2]; [4],1 n
same,"Injection Site Reaction, Grade 2",[2]; [4],0 n
same,"Injection Site Reaction, Grade 3",[2]; [4],0 n
same,"Injection Site Reaction, Grade 4",[2]; [4],0 n
same,"Rash Acneiform, Grade 1",[2]; [4],1 n
same,"Rash Acneiform, Grade 2",[2]; [4],0 n
same,"Rash Acneiform, Grade 3",[2]; [4],0 n
same,"Rash Acneiform, Grade 4",[2]; [4],0 n
same,"Urinary Frequency, Grade 1",[2]; [4],1 n
same,"Urinary Frequency, Grade 2",[2]; [4],0 n
same,"Urinary Frequency, Grade 3",[2]; [4],0 n
same,"Urinary Frequency, Grade 4",[2]; [4],0 n
same,Grade 4 or 5 toxicities,"[2]; 60 mg dose, twelve patients evaluated",None of the patients experienced Grade 4 or 5 toxicities
same,Dose-limiting toxicities observed,[2]; 80-mg dose level of pasireotide,Grade 4 hyperglycemia unresponsive to therapy and Grade 4 neutropenia lasting for > 7 days in 1 patient each; also recorded: One patient had Grade 4 amylase elevation and the other had Grade 3 hyperglycemia requiring hospitalization
same,Hospitalizations because of hyperglycemia probably or definitely related to SOM230,[2]; in vivo,Three
same,Binding to sst2,sst2,binds
same,Binding to sst1,sst1,binds
same,Binding to sst3,sst3,binds
same,Binding to sst5,sst5,binds
CC(=O)O[C@@]12CO[C@@H]1C[C@H](O)[C@@]1(C)C(=O)[C@H](O)C3=C(C)[C@@H](OC(=O)[C@H](O)[C@@H](NC(=O)OC(C)(C)C)c4ccccc4)C[C@@](O)([C@@H](OC(=O)c4ccccc4)[C@H]21)C3(C)C [Docetaxel],Docetaxel clearance compared with the data reported in the literature,[3],3- to 4 fold higher
